This is an account of results in ChEMBL document CHEMBL1154079.

In test [1] the target is T1, Quinolone resistance protein NorA (Staphylococcus aureus) (UniProt P0A0J7).
T1 sequence (whole entry): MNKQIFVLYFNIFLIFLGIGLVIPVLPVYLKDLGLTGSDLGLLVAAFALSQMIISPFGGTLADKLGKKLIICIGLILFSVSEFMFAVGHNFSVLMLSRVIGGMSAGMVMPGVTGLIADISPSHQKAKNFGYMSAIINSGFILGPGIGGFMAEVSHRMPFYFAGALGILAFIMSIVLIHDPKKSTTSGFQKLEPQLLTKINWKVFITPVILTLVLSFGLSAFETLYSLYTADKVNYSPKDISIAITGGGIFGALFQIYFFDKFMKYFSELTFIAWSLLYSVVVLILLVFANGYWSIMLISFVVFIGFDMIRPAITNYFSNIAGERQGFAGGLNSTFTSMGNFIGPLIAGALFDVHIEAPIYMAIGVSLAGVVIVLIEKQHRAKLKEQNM
Briefly: Inhibition of NorA efflux pump in Staphylococcus aureus 1199B assessed as potentiation of ciprofloxacin-induced antimicrobial activity after 24 hrs by broth checkerboard method. Summed up: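 Potentiation factor was derived from 24 h, 37 °C checkerboard ciprofloxacin MICs against S. aureus 1199B in Mueller-Hinton broth. Each inhibitor-concentration column was weighted in ascending order: 10 for column 2 (50), adding 10 per column up to 70 for […] (0.8), so that activity at lower inhibitor concentrations counts more.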

Test [2] deals with T1, Quinolone resistance protein NorA (Staphylococcus aureus). The experiment in a line: Inhibition of NorA efflux pump in Staphylococcus aureus 1199B assessed as reduction in MIC of ciprofloxacin by broth checkerboard method.
Test [3] shares this target. Briefly: Inhibition of NorA efflux pump in Staphylococcus aureus 1199B after 24 hrs by broth checkerboard method.
Test [4] shares this target. The experiment in a line: Inhibition of NorA efflux pump in Staphylococcus aureus 1199B assessed as reduction of ciprofloxacin MIC after 24 hrs by broth checkerboard method.

On to `CN1CCN(C(=O)/C=C/C=C/c2ccc3c(c2)OCO3)CC1`, for which, in test [1], the PF worked out at 60 and the logPF worked out at 1.78. The MEC in test [2] came to 25 µg/mL. Also, the MIC in test [3] was > 100 µg/mL. In test [4], the fold change (FC) was 2.
For `NC(=O)c1ccc(NC(=O)/C=C/C=C/c2ccc3c(c2)OCO3)cc1`, in that order: 60, 1.78, 25 µg/mL, > 100 µg/mL and 2.
Turning to `O=C(/C=C/C=C/c1ccc2c(c1)OCO2)Nc1ccc(CO)cc1`, in test [1], the PF came to 200 and the logPF was found to be 2.3. The MEC in test [2] worked out at 6.25 µg/mL. The MIC in test [3] is > 100 µg/mL. For the same compound, the fold change (FC) in test [4] came out at 2.
In the case of `O=C(/C=C/C=C/c1ccc2c(c1)OCO2)Nc1nc2ccccc2s1`, in test [1], the PF was 200 and the logPF is 2.3. Also, the MEC in test [2] was determined as 6.25 µg/mL. Also, the MIC in test [3] is > 100 µg/mL. Further, the fold change (FC) in test [4] was 2.
The corresponding values for `CC(=O)Nc1ccccc1NC(=O)/C=C/C=C/c1ccc2c(c1)OCO2` are 260, 2.42, 25 µg/mL, > 100 µg/mL and 4.
For the compound `CCCNC(=O)/C=C/C=C/c1ccc2c(c1)OCO2`, in test [2], the MEC is 50 µg/mL. In test [3], the MIC was > 100 µg/mL. Besides, the fold change (FC) in test [4] was 0.
As to `O=C(/C=C/C=C/c1ccc2c(c1)OCO2)Nc1ccccc1CO`, in test [1], the PF came to 60 and the logPF worked out at 1.78. In addition, the MEC in test [2] was found to be 25 µg/mL. In test [3], the MIC was > 100 µg/mL. Besides, the fold change (FC) in test [4] came to 2.
For `N#Cc1cccc(NC(=O)/C=C/C=C/c2ccc3c(c2)OCO3)c1`, in that order: 660, 2.82, 50 µg/mL, > 100 µg/mL and 8.
The corresponding values for `CC(=O)Nc1ccc(NC(=O)/C=C/C=C/c2ccc3c(c2)OCO3)cc1` are 260, 2.42, 25 µg/mL, > 100 µg/mL and 4.
`O=C(/C=C/C=C/c1ccc2c(c1)OCO2)Nc1cccc(CO)c1`: in test [1], the PF stood at 60 and the logPF was found to be 1.78. In addition, the MEC in test [2] was 25 µg/mL. In addition, the MIC in test [3] was > 100 µg/mL. The fold change (FC) in test [4] amounted to 2.
Regarding `O=C(/C=C/C=C/c1ccc2c(c1)OCO2)Nc1ccc2ncsc2c1`, in test [1], the PF turned out to be 300 and the logPF stood at 2.48. For the same compound, the MEC in test [2] was found to be 3.12 µg/mL. In addition, in test [3], the MIC is > 100 µg/mL. Besides, the fold change (FC) in test [4] came out at 2.
As to `CC(=O)Nc1ccccc1NC(=O)CCCCc1ccc2c(c1)OCO2`, in test [1], the PF turned out to be 20 and the logPF was 1.3. The MEC in test [2] is 50 µg/mL. The MIC in test [3] is > 100 µg/mL. Moreover, in test [4], the fold change (FC) was determined as 2.
Regarding `CC(C)CCNC(=O)/C=C/C=C/c1ccc2c(c1)OCO2`, in test [1], the PF was found to be 60 and the logPF was found to be 1.78. In test [2], the MEC amounted to 25 µg/mL. In addition, the MIC in test [3] was > 100 µg/mL. In test [4], the fold change (FC) is 2.
For `N#Cc1ccc(NC(=O)/C=C/C=C/c2ccc3c(c2)OCO3)cc1`, in that order: 60, 1.78, 25 µg/mL, > 100 µg/mL and 2.
The corresponding values for `O=C(/C=C/C=C/c1ccc2c(c1)OCO2)Nc1ccc(NC(=O)c2ccccc2)cc1` are 300, 2.48, 3.12 µg/mL, > 100 µg/mL and 2.
For `O=C(/C=C/C=C/c1ccc2c(c1)OCO2)NCC(O)c1ccccc1` (stereo not drawn), in that order: 140, 2.15, 50 µg/mL, > 100 µg/mL and 4.
As to `CCC(CO)NC(=O)/C=C/C=C/c1ccc2c(c1)OCO2` (stereo not drawn), in test [2], the MEC is 50 µg/mL. In addition, in test [3], the MIC was > 100 µg/mL. Further, the fold change (FC) in test [4] amounted to 0.
For `O=C(O)/C=C/C=C/c1ccc2c(c1)OCO2`, in that order: 50 µg/mL, > 100 µg/mL and 0.
Regarding `O=C(/C=C/C=C/c1ccc2c(c1)OCO2)Nc1ccc(C(=O)Nc2ccccc2)cc1`, in test [1], the PF amounted to 360 and the logPF stood at 2.56. Also, the MEC in test [2] was determined as 3.12 µg/mL. For the same compound, the MIC in test [3] is > 100 µg/mL. Moreover, the fold change (FC) in test [4] is 2.
As for `O=C(O)c1cn(C2CC2)c2cc(N3CCNCC3)c(F)cc2c1=O`, in test [3], the MIC came out at 8 µg/mL.
`O=C(/C=C/C=C/c1ccc2c(c1)OCO2)Nc1ccccc1`: in test [1], the PF came out at 140 and the logPF worked out at 2.15. The MEC in test [2] came out at 50 µg/mL. The MIC in test [3] is > 100 µg/mL. The fold change (FC) in test [4] worked out at 4.
For `CC(C)CNC(=O)/C=C/C=C/c1ccc2c(c1)OCO2`, in that order: 60, 1.78, 25 µg/mL, > 100 µg/mL and 2.
Regarding `CCN(CC)C(=O)/C=C/C=C/c1ccc2c(c1)OCO2`, in test [1], the PF came out at 60 and the logPF was 1.78. The MEC in test [2] was 25 µg/mL. In addition, in test [3], the MIC was > 100 µg/mL. For the same compound, the fold change (FC) in test [4] was determined as 2.
For `O=C(CCCCc1ccc2c(c1)OCO2)N1CCCCC1`, in that order: 20, 1.3, 50 µg/mL, > 100 µg/mL and 2.
The corresponding values for `CC(=O)Nc1cccc(NC(=O)/C=C/C=C/c2ccc3c(c2)OCO3)c1` are 320, 2.51, 12.5 µg/mL, > 100 µg/mL and 4.
As to `CC(O)CCNC(=O)/C=C/C=C/c1ccc2c(c1)OCO2` (stereo not drawn), in test [1], the PF came out at 60 and the logPF came out at 1.78. In addition, the MEC in test [2] came to 25 µg/mL. For the same compound, in test [3], the MIC was > 100 µg/mL. Moreover, the fold change (FC) in test [4] is 2.
For `CCC(CC)NC(=O)/C=C/C=C/c1ccc2c(c1)OCO2`, in test [1], the PF worked out at 60 and the logPF was determined as 1.78. Further, the fold change (FC) in test [4] stood at 2.
In the case of `CC(C)NC(=O)/C=C/C=C/c1ccc2c(c1)OCO2`, the MEC in test [2] turned out to be 50 µg/mL. Further, the MIC in test [3] was > 100 µg/mL. Besides, the fold change (FC) in test [4] worked out at 0.
On to `O=C(/C=C/C=C/c1ccc2c(c1)OCO2)N1CCCCC1`, for which, in test [1], the PF was 60 and the logPF is 1.78. The MEC in test [2] was 25 µg/mL. Besides, the MIC in test [3] was > 100 µg/mL.
In the case of `O=C(/C=C/C=C/c1ccc2c(c1)OCO2)N1CCOCC1`, in test [2], the MEC amounted to 50 µg/mL. The MIC in test [3] is > 100 µg/mL. For the same compound, the fold change (FC) in test [4] is 0.
As for `CCN(CC)C(=O)CCCCc1ccc2c(c1)OCO2`, in test [1], the PF turned out to be 20 and the logPF was found to be 1.3. Besides, the MEC in test [2] was determined as 50 µg/mL. Moreover, the MIC in test [3] is > 100 µg/mL. The fold change (FC) in test [4] is 2.
